Experimental findings from ChEMBL document CHEMBL4808167, “Design, Synthesis, and Evaluation of Small Molecule Gαq/11 Protein Inhibitors for the Treatment of Uveal Melanoma” (J Med Chem, 2021) are described below.

The source made the active and inactive calls. The rule behind the calls is not given here.

Data set [1] in a line: Toxicity in nude BALB/c mouse xenografted with human MP41 cells assessed as morphological changes in heart tissue at 10 to 30 mg/kg, ip administered once daily for 21 days and measured every 3 days by HE staining based assay. To be noted: in vivo, 504 h, dose 10-30 mg/kg, time 21 day. The data set is classed as organism-based. The method in brief: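 Nude BALB/c mice bearing serially passaged MP41 tumour slices (tertiary recipients, n = 8/group, randomized) dosed ip daily for 21 days at 10 or 30 mg/kg/d or vehicle. Body weight monitored every 3 days. Tissues collected at sacrifice, fixed in 4% paraformaldehyde 24 h, paraffin-embedded, H&E stained, viewed at ×100.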

The subject of data set [2] is 921. The experiment in a line: Inhibition of cell migration in human 921 cells at 15 uM incubated for 48 hrs by transwell migration assay. Type of data set: functional, cell-based. The method in brief:
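92.1 or MP41 cells (1 × 10⁴/well) seeded in serum-free medium in the upper transwell chamber, with 20% FBS medium below. Left overnight, then treated 48 h. Non-migrated cells swabbed off; cells on the lower side stained with crystal violet 30 min and counted by light microscopy (×40 for migration, ×100 for invasion). Mean ± SD, n = 3.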

The nature of data set [3]: Induction of apoptosis in human 921 cells assessed as necrotic cells at 5 uM after 48 hrs by Annexin-V-FITC/propidium iodide staining based flow cytometry (reference value: 0.26%). The data set is classed as functional.
A short description of data set [4]: Volume of distribution at steady state in ICR mouse at 10 mg/kg, iv measured upto 24 hrs by LC-MS/MS analysis. The data set is classed as ADME, organism-based. Conditions: in vivo, read-out: Vdss. In outline: (§1)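 Single-dose PK in male ICR mice (n = 6): 10 mg/kg iv or 30 mg/kg po, vehicle 5% DMSO/95% saline. Blood (30 μL) by catheter at 0, 5, 15, 30 min and 1, 2, 4, 6, 8, 24 h; plasma by centrifugation, stored −80 °C, measured by LC–MS/MS. Parameters from noncompartmental analysis, mean SD.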

The nature of data set [5]: Tmax in ICR mouse at 30 mg/kg, po measured upto 24 hrs by LC-MS/MS analysis. Conditions: in vivo. Type of data set: ADME, organism-based. The method in brief: as §1
Data set [6] has as its system 921. Put plainly: Antiproliferative activity against GNAQ knock down human 92.1 cells assessed as inhibition of cell growth at 10 to 15 uM after 72 hrs by CKK8 assay. The data set is classed as functional. Conditions: dose 10-15 µM.
A short description of data set [7]: MRT(0 to t) in ICR mouse at 30 mg/kg, po measured upto 24 hrs by LC-MS/MS analysis. Type of data set: ADME, organism-based. To be noted: in vivo. The method in brief: as §1
Data set [8] concerns the target T1, GNAQ/GNA11 (Homo sapiens) (UniProt P50148+P29992). The experiment in a line: Inhibition of Galphaq/11 in human MP41 cells assessed as induction of YAP phosphorylation at 5 to 15 uM after 48 hrs by Western blot analysis. Conditions: dose 5-15 µM. Type of data set: cell-based. In outline:
(§2)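 92.1 and MP41 cells plated overnight, then exposed to compound 48 h. Lysed in ice-cold buffer and protein quantified by BCA. Resolved on 8−12% SDS−PAGE and transferred to PVDF. Probed for p-YAP Ser127, total YAP, p-ERK1/2 Thr202/Tyr204 and total ERK1/2, with GAPDH as loading control. ECL detection, triplicate.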

The target of the next data set is T2, GNAQ/GNA11 (Homo sapiens, UniProt P50148+P29992).
T2 sequence (P50148 whole entry): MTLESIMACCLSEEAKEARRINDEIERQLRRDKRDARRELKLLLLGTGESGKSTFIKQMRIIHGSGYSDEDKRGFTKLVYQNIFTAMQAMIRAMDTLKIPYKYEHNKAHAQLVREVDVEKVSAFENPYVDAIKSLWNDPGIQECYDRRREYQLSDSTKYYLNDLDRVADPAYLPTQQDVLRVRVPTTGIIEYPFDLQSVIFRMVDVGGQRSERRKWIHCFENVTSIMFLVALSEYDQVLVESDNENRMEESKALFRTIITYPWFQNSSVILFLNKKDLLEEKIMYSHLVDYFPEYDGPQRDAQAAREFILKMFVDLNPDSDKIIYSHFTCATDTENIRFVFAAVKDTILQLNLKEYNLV
T2 sequence (P29992 whole entry): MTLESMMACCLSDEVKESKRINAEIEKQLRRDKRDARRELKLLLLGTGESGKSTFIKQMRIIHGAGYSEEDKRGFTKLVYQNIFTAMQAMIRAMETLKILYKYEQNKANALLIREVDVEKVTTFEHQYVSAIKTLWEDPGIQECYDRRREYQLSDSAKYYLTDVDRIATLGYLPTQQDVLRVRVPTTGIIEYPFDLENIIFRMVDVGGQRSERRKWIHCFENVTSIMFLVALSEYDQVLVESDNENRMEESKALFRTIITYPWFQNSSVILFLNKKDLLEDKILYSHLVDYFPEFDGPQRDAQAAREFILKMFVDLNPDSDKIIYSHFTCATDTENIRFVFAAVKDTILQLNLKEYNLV
The experiment in a line: Inhibition of Galphaq/11 (unknown origin) expressed in CHO cells coexpressing M1 receptor assessed as reduction in carbachol-induced IP1 accumulation preincubated for 1 hr followed by carbachol stimulation and measured after 1 hr by HTRF assay. The data set is classed as cell-based.

A short description of data set [9]: Clearance in ICR mouse at 10 mg/kg, iv measured upto 24 hrs by LC-MS/MS analysis. The data set is classed as ADME, organism-based. To be noted: in vivo. The method in brief:
(§3)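 Single dose in male ICR mice, 10 mg/kg iv or 30 mg/kg po, dissolved in 5% DMSO/95% saline. Blood drawn by catheter at 0, 5, 15, 30 min and 1, 2, 4, 6, 8, 24 h. Plasma spun 6800g 6 min at 2−8 °C, stored −80 °C, quantified by LC−MS/MS. Noncompartmental parameters, mean ± SD, n = 6.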

For data set [10], the target named is T1, GNAQ/GNA11 (Homo sapiens). The experiment in a line: Inhibition of Galphaq/11 in human MP41 cells assessed as induction of YAP phosphorylation at 15 to 30 uM after 48 hrs by Western blot analysis. The data set is classed as cell-based. To be noted: dose 15-30 µM. The method in brief: as §2
The nature of data set [11]: Antitumor activity against human MP41 cells xenografted in nude BALB/c mouse assessed as tumor growth inhibition at 10 mg/kg, ip administered for once daily for 21 days and measured every 3 days. Type of data set: functional. Conditions: 504 h, time 21 day, read-out: TGI. In outline: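 MP41 tumours were passaged subcutaneously mouse-to-mouse in nude BALB/c mice (6−8 weeks, 20−25 g). Tertiary recipients randomized, n = 8/group, given 10 or 30 (mg/kg)/d ip or vehicle for 21 days. Tumour size (V = A × B² × π/6, caliper) and body weight taken every 3 days; tumours excised and weighed on day 22. TGI computed versus the vehicle group.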

The nature of data set [12]: Cmax in ICR mouse at 10 mg/kg, iv measured upto 24 hrs by LC-MS/MS analysis. To be noted: in vivo. The data set is classed as ADME, organism-based. The arrangement: route intravenous, dose 10 mg/kg, time <=24. In outline: as §3
The nature of data set [13]: Induction of apoptosis in human MP41 cells assessed as necrotic cells at 15 uM after 48 hrs by Annexin-V-FITC/propidium iodide staining based flow cytometry (reference value: 0.11%). Type of data set: functional.
Data set [14] addresses T1, GNAQ/GNA11 (Homo sapiens). The experiment in a line: Inhibition of Galphaq/11 in human 921 cells assessed as reduction in ERK phosphorylation at 15 to 30 uM after 48 hrs by Western blot analysis. The data set is classed as cell-based. To be noted: b, dose 15-30 µM. The method in brief: as §2
Data set [15] in a line: Half life in ICR mouse at 30 mg/kg, po measured upto 24 hrs by LC-MS/MS analysis. To be noted: in vivo. The data set is classed as ADME, organism-based. The method in brief:
as §3

A short description of data set [16]: Tmax in ICR mouse at 10 mg/kg, iv measured upto 24 hrs by LC-MS/MS analysis. The data set is classed as ADME, organism-based. Conditions: in vivo. The method in brief: as §1

On to `CC[C@@H](C)[C@H](N)C(=O)N1CCn2cc(-c3ccccc3)nc2[C@@H]1CC1CCCCC1`, for which the Activity result in [1] is listed as “Non-Toxic”; in data set [3], 0.43%; in [13], 0.09%. Further, the inhibition result (with 921 [2]; in data set [8]; in data set [10]; in data set [14]) was “Active” in each case. For the same molecule, the Vd in [4] worked out at 4.53 L/kg. The Tmax in data set [5] was 25.2 min; in data set [16], 4.8 min. The result in the data set on 921 [6] was inactive. The molecule further returned an MRT last at 24 h in data set [7] of 113 min. The IC50 on GNAQ/GNA11 stood at 22.6 µM. Moreover, the clearance in data set [9] was determined as 77.9 mL/min/kg. The inhibition in vivo at 10 mg/kg in data set [11] turned out to be 65.4%. The same molecule yielded a Cmax in data set [12] of 2610 ng/mL. The molecule further gave a half-life in [15] of 84.6 min.
